Data reported in the RNAGym collection of RNA variant scans (doi:10.1126/science.aae0568).
This sample holds only a part of the variants without activity.

B1: tRNA (parent)
chain: GUUCCGUUGGCGUAAUGGUAACGCGUCUCCCUCCUAAGGAGAAGACUGCGGGUUCGAGUCCCGUACGGAACG

Variants of: B1
Experiment: yeast fitness relative to wild type (ratio to wild type); higher = fitter; tRNA-Arg(CCU), competitive growth, 37 C, YPD
In short: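 A pool of Saccharomyces cerevisiae strains, each with a tRNA-Arg(CCU) gene variant at the native genomic locus, was competed in YPD at 37°C for 24 hours across six parallel replicates. The variants had been chemically synthesised at a 3% per-site mutation rate over 69 sites, and gene amplicons before and after competition were read by 100-nucleotide paired-end sequencing. Darwinian fitness relative to wild type rested on changes in genotype frequencies. Genotypes required ≥ 100 starting reads, and estimates < 0.5 were set to 0.5.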

| Variant | yeast fitness |
| --- | --- |
| A14U U19A A36C G63A | 0.586 |
| G9A A15C | 0.788 |
| C24A A40G C49A A65C | ≤ 0.5 |
| C27G C29A C62U | 0.647 |
| C5U G39C U59A C60G | ≤ 0.5 |
| U32C A43G A70G | 0.708 |
| C27U A43C | 0.965 |
| G10A G18A C46A | 0.539 |
| A14G G23A C29G G68C | ≤ 0.5 |
| A14G G39C U47C | ≤ 0.5 |
| C5G U35A A36C C55A | ≤ 0.5 |
| C31U A36U A45C C62U | ≤ 0.5 |
| U3A C31A C34A A37C | 0.661 |
| G12A G23C C30G A37U C62U A65U | ≤ 0.5 |
| G23A C30A | 0.792 |
| C27U U28A U32A C34U A36C C55A A70G | 0.539 |
| A14U U53A A65U | ≤ 0.5 |
| A45C C49U A70C | 0.813 |
| U7G C11U | 0.807 |
| G17C U26C C46U U64A | ≤ 0.5 |
| C27G C34G A57G G67C A69U | ≤ 0.5 |
| G9A C22A U53A A57G C60A | ≤ 0.5 |
| A20G C33A A36C U47A C66A | ≤ 0.5 |
| U7C A21G C33G C60U | ≤ 0.5 |

| Variant | yeast fitness |
| --- | --- |
| C27G A43C C66A | ≤ 0.5 |
| G17C G18C C22A | ≤ 0.5 |
| G6C U7G C24G C34U U53C C55G C62A | ≤ 0.5 |
| U2G C33U A42C | 0.681 |
| A20C G50A G68A | ≤ 0.5 |
| A45C C55U G56A | 0.539 |
| A20G C27G A43U G63A G68C | ≤ 0.5 |
| U8G C11G U32A G67C | ≤ 0.5 |
| C22U C27G A40G A42G | ≤ 0.5 |
| A21U G44C | 0.769 |
| A15C A43G C46A | 0.526 |
| U8G U28C G38C C62U | ≤ 0.5 |
| U3G G6A A36U G48C G52C A57U C60G | 0.569 |
| C27G G56A | 0.614 |
| C11A G18C | ≤ 0.5 |
| U35C G48A | 0.937 |
| A65C A69G | 0.939 |
| C5U C11U C46G | 0.7 |
| C11U G48A A65U | 0.792 |
| C24G G56A | 0.618 |
| C34A A36G U47C | ≤ 0.5 |
| G10C U26C C55U | 0.507 |
| C5U A14U C55G A65G | 0.566 |
| C22G G63A G68U | ≤ 0.5 |

| Variant | yeast fitness |
| --- | --- |
| U2A U3A A45G C49U | 0.609 |
| C5A C31G C46A | 0.54 |
| C22G U32G | 0.626 |
| C5G G25C C29G A65U | ≤ 0.5 |
| U32G G39C A57U C62G | ≤ 0.5 |
| A20C A21U C27G A42U A70G | ≤ 0.5 |
| U32C A57U | 0.813 |
| C33G A40U G51C | ≤ 0.5 |
| U19G C27U A37G U47C | ≤ 0.5 |
| C27U C30U C46U U54G A70G | 0.655 |
| U2A A42G | 0.74 |
| U3C U19A A43G | 0.677 |
| C62A A69C | 0.78 |
| G6C U26C G68A | 0.537 |
| U7C G10A G41C U64G A65C | ≤ 0.5 |
| G6C A14G U28A C46G U54C G68U | ≤ 0.5 |
| U8G A15C G18C C49U U64A A69U | ≤ 0.5 |
| G9A C11G U13C C27A C29U | ≤ 0.5 |
| G9A C30U C34G A40C C49G G68C | ≤ 0.5 |
| U3C G25C C62U G68A | 0.796 |
| A21G C29U C31U | ≤ 0.5 |
| U7G C29A C30A U54A A57G U64A | 0.561 |
| U3A A15U C34U G48A C60U | ≤ 0.5 |
| C5U U32G C33G C55U | 0.621 |

| Variant | yeast fitness |
| --- | --- |
| U2C G25A A69U | 0.711 |
| G23A G25A | 0.958 |
| U7C A15G G51C A57U | ≤ 0.5 |
| A21C C22U A43U | 0.538 |
| G9A C11G | 0.583 |
| G38C G67U A70U | ≤ 0.5 |
| U8A A15U A21G C34A A37G | 0.51 |
| U19C C27A C31G U32C G39C | ≤ 0.5 |
| G6C A40U | 0.803 |
| U7C G10C C61G C62U | ≤ 0.5 |
| A43C A57G | 0.744 |
| C11U G25A A57C C60U G67C | ≤ 0.5 |
| U2A C24U C30U C34U G52A C66G | ≤ 0.5 |
| A43U A65C A69C | ≤ 0.5 |
| G23A U28A C30U A40U G52C G67A | 0.63 |
| G10A A20G C29U C49U G56A G63A | ≤ 0.5 |
| U19A A21G C29G | 0.543 |
| C22U G23C | 0.722 |
| C33U A40U C66U | ≤ 0.5 |
| G6C A15G C24U C60A | 0.554 |
| G12A U26A | 0.941 |
| U2A C11U C29G A37C A42U A57G G67A | ≤ 0.5 |
| C5A C62U A69C | 0.738 |
| G9A C11U U47G C62G A69C | ≤ 0.5 |

| Variant | yeast fitness |
| --- | --- |
| C5G G48C G56A | 0.544 |
| A15G C29A G58A | 0.57 |
| C30U U35A A42G C61U G63A | 0.519 |
| U16A C34G | 0.683 |
| C49U C62G G68C | 0.536 |
| C4U C62U | 0.992 |
| U16G C55G | 0.544 |
| G6A C11A C24G A42U | ≤ 0.5 |
| G52C | 0.635 |
| C29A A42G A45U G50A | 0.534 |
| A14C A40G C49U G58A | ≤ 0.5 |
| A14C G56A A69C | 0.578 |
| C5U A14C G68C | ≤ 0.5 |
| U8G C22U G51C G58A | ≤ 0.5 |
| G48A G58C C66U | 0.714 |
| A14U A21U C31U A43U G44C | ≤ 0.5 |
| A43U C49U C62U | 0.79 |
| A20U C49G A69U | 0.677 |
| G6C U8A C22U U59C | ≤ 0.5 |
| G50A C62G | 1.03 |
| U3A C24U C46U G48A C49G | ≤ 0.5 |
| C11G C24U A42U A43U C66U | ≤ 0.5 |
| A15C G23C A65G | ≤ 0.5 |
| U19C C29U A42C A57G | 0.541 |

| Variant | yeast fitness |
| --- | --- |
| C5U G56A G68C A69U | ≤ 0.5 |
| C29A C30A G58A | ≤ 0.5 |
| U32C A69G | 0.882 |
| C34U A57G C60A | ≤ 0.5 |
| A42U G44C U54A | ≤ 0.5 |
| U19A A45U A69U | 0.739 |
| C4G G12A C30U G63A G68C | 0.574 |
| C29G U35C A57G | ≤ 0.5 |
| G39A A45C C61U | 0.706 |
| C30G A45G U47C | ≤ 0.5 |
| C33G A40U G48C C60G | ≤ 0.5 |
| C11A U35A A37U | ≤ 0.5 |
| A37U C61U A70G | 0.572 |
| C11G A37G G51C A57G C66U | ≤ 0.5 |
| U7C U19C C34U G52A U59A | 0.678 |
| G6A C27A G50A A69U | 0.542 |
| G10C C30A | 0.815 |
| C5G A37U G67A | ≤ 0.5 |
| A14U C33G | ≤ 0.5 |
| U8C G18U A21C G63A | ≤ 0.5 |
| C5G C22G C31A C49G G63C A69U | ≤ 0.5 |
| U26G G67C G68A | ≤ 0.5 |
| A42U C62A | 0.636 |
| C31U A45G | 0.932 |

| Variant | yeast fitness |
| --- | --- |
| C11G C29A A43C U64C | ≤ 0.5 |
| U19C G25A A37U C62A U64C | ≤ 0.5 |
| U7G C34A A36U G52A C60A | ≤ 0.5 |
| C29G C61G | 0.54 |
| U19C C62U | 0.925 |
| G25C U32C C46U G50A | 0.667 |
| C5G C27A C31A A42C | ≤ 0.5 |
| G9A A43G G63A | ≤ 0.5 |
| U47C G63C C66U | ≤ 0.5 |
| C4U A21C C24U G38A | ≤ 0.5 |
| G9A C22U C30A C49A C55A C61A C62U C66U | ≤ 0.5 |
| C5U G10C A15G C29G A40C A43U U47A C60A | ≤ 0.5 |
| G17C G38C G52C | ≤ 0.5 |
| G6C U26C | 0.959 |
| U2G G6A G44A G67C | 0.531 |
| G10A A20C A57C | ≤ 0.5 |
| C46U U59G C60A G63C A69U | 0.632 |
| C11U C62G C66A | ≤ 0.5 |
| C24G C34G A40G A45C C66G A69U | 0.596 |
| G10A C11G C31U A37C | ≤ 0.5 |
| G44C A65G | 1.06 |
| U8G A21U C27G C49U | 0.687 |
| G39A C55U G68C A69G | ≤ 0.5 |
